Data from ChEMBL document CHEMBL4834419 (J Med Chem, 2021).
Converted amounts (≈) assume the structure as drawn. Each block holds one molecule with its values, some of them ahead of it. The source made the active and inactive calls. The calls are words filed in the database; no cut-off is given here.

Assays:
[1] = biological target: T1, Retinoic acid receptor RXR-beta (Homo sapiens) (UniProt P28702); test: Agonist activity at human RXRbeta transfected in human HEK293T cells co-expressing pFR/pRL-Luc at 30 uM incubated for 14 to 16 hrs by hybrid reporter gene assay; assay type: cell-based; details: time 14-16 hrs
T1 sequence (whole entry): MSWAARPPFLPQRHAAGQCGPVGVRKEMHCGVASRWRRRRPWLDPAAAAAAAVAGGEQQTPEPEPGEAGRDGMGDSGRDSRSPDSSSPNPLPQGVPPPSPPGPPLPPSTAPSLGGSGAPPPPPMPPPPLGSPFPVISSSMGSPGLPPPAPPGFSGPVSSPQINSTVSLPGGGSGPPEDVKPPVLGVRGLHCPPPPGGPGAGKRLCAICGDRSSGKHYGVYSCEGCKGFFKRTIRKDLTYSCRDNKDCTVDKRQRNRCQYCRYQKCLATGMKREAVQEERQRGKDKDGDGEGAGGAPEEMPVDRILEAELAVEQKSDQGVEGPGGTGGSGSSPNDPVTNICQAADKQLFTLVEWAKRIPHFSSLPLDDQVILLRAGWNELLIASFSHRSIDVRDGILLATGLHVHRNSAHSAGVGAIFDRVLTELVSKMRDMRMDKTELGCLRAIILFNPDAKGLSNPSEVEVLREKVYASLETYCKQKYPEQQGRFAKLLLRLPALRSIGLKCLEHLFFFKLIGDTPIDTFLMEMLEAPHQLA
How it was run: (§1)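 Gal4 hybrid reporter assay in HEK293T cells, seeded 24 h before transfection (Lipofectamine LTX, Opti-MEM) with pFR-Luc, pRL-SV40 and pFA-CMV plasmid carrying the hinge region and LBD of the human receptor. After 5 h, compound added in 0.1% DMSO, with 0.1% DMSO alone as untreated control. Dual-Glo luciferase read after 14−16 h; firefly/renilla normalized; duplicates, ≥2 independent experiments.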

[2] = biological target: T2, Retinoic acid receptor RXR-alpha (Homo sapiens) (UniProt P19793); test: Agonist activity at human RXRalpha transfected in human HEK293T cells co-expressing pFR/pRL-Luc at 30 uM incubated for 14 to 16 hrs by hybrid reporter gene assay; assay type: cell-based; details: time 14-16 hrs; how it was run: as §1
T2 sequence (whole entry): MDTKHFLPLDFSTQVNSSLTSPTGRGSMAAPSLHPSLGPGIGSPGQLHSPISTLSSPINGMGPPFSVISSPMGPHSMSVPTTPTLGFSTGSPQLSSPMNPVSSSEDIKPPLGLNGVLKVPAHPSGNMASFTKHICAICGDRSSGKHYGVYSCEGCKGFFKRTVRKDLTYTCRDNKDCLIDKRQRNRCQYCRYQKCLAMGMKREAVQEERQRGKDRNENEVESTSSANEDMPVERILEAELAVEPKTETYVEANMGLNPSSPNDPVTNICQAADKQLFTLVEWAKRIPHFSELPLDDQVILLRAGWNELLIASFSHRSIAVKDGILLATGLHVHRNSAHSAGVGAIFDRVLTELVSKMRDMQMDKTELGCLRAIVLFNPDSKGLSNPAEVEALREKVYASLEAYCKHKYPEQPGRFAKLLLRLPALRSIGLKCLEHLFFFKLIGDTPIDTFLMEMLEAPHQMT

[3] = biological target: T1, Retinoic acid receptor RXR-beta (Homo sapiens); test: Agonist activity at human RXRbeta transfected in human HEK293T cells co-expressing pFR/pRL-Luc incubated for 14 to 16 hrs by hybrid reporter gene assay; assay type: cell-based; details: time 14-16 hrs
[4] = biological target: T2, Retinoic acid receptor RXR-alpha (Homo sapiens); test: (§2) Agonist activity at human RXRalpha transfected in human HEK293T cells co-expressing pFR/pRL-Luc incubated for 14 to 16 hrs by hybrid reporter gene assay; assay type: cell-based; details: time 14-16 hrs
[5] = biological target: T3, Retinoic acid receptor RXR-gamma (Homo sapiens) (UniProt P48443); test: Agonist activity at human RXRgamma transfected in human HEK293T cells co-expressing pFR/pRL-Luc at 30 uM incubated for 14 to 16 hrs by hybrid reporter gene assay; assay type: cell-based; details: time 14-16 hrs; how it was run: as §1
T3 sequence (whole entry): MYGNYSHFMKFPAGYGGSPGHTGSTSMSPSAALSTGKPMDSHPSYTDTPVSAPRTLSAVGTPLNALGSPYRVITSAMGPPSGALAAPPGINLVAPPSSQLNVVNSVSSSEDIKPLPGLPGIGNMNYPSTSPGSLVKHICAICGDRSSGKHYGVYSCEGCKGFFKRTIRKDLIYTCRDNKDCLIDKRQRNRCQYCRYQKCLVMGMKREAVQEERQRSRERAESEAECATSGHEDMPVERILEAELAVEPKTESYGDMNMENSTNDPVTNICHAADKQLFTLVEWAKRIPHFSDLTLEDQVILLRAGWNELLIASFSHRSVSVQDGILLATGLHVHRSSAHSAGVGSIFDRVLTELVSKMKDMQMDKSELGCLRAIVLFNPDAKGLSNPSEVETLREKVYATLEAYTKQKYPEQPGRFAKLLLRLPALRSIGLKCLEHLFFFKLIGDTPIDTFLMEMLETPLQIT

[6] = biological target: T4, Nuclear receptor subfamily 1 group I member 3 (Homo sapiens, UniProt Q14994); test: Agonist activity against human CAR in human HEK293T cells co-expressing pFR/pRL-Luc assessed as receptor activation at 10 uM incubated for 14 to 16 hrs by hybrid reporter gene assay relative to bexarotene; assay type: cell-based; details: time 14-16 hrs; how it was run: as §1
T4 sequence (Q14994 whole entry): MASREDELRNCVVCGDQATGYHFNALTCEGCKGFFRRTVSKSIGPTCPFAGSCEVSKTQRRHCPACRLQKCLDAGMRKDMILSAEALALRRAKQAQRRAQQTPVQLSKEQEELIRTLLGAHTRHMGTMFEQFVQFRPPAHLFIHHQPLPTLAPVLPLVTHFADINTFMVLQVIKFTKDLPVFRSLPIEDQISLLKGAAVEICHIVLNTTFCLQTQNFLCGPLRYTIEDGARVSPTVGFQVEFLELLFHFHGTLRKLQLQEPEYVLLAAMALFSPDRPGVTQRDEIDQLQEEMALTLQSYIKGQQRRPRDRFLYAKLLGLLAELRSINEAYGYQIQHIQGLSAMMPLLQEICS

[7] = Plasma concentration in mouse at 10 mg/kg, po measure after 3 hrs; assay type: ADME, organism-based
How it was run: (§3)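 Mice, n = 3, received a single oral dose of 10 mg/kg in water with 1% hydroxypropyl methylcellulose/Tween 80 (99:1). Tail-vein blood was drawn at 30 and 60 min and tissue collected at 3 h. Compound was quantified by LC−MS and PK derived by noncompartmental analysis.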

[8] = biological target: T5, Retinoic acid receptor RXR-alpha (Homo sapiens, UniProt P19793); test: as §2; assay type: cell-based
T5 sequence (P19793 whole entry): T2 sequence (whole entry)

[9] = biological target: T6, Retinoic acid receptor RXR-gamma (Homo sapiens, UniProt P48443); test: Agonist activity at human RXRgamma transfected in human HEK293T cells co-expressing pFR/pRL-Luc incubated for 14 to 16 hrs by hybrid reporter gene assay; assay type: cell-based
T6 sequence (P48443 whole entry): T3 sequence (whole entry)

[10] = Metabolic stability in Sprague-Dawley rat liver microsomes assessed as compound degradation at 10 uM incubated for 60 min by HPLC analysis; assay type: ADME; details: 1 h
How it was run: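 Compound at 10 μM final in 0.1 M phosphate, pH 7.4, was preincubated 5 min at 37 °C with an NADPH-regenerating system. Sprague-Dawley rat liver microsomes were then added. Reactions were stopped with ice-cold methanol at 0, 15, 30 and 60 min and remaining compound quantified by HPLC against an external calibration. Controls: no NADPH, heat-inactivated microsomes. Three independent experiments.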

[11] = tested on: HepG2; test: Cytotoxicity against human HepG2 cells assessed as reduction in cell viability up to 100 uM incubated for 48 hrs by WST-1 assay; assay type: cell-based; details: hepg2, 48 h
How it was run: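 HepG2 cells were seeded at 3 × 10⁴/well and grown 24 h. Medium was then switched to DMEM with 1% FCS containing compound in 0.1% DMSO; 0.1% DMSO alone was the negative control. After 48 h, WST-1 was added and absorbance read at 450/620 nm after 45 min. Four experiments in duplicate.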

[12] = tested on: HepG2; test: Cytotoxicity against human HepG2 cells assessed as reduction in cell viability incubated for 48 hrs by WST-1 assay; details: HepG2, 48 h
[13] = Aqueous solubility of compound in pH 8 phosphate buffer incubated for 1 hr by HPLC analysis; assay type: physicochemical
How it was run: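 Solubility was measured with 3 mg compound in 2 mL 0.1 M phosphate buffer, pH 8, shaken 1 h at 37 °C. The mixture was pressed through a Uniprep filter and the dissolved compound in the filtrate quantified by HPLC against an external calibration; three independent experiments.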

[14] = Half life in po dosed rat; assay type: ADME, organism-based; details: in vivo
[15] = Cmax in po dosed rat; assay type: ADME, organism-based; set-up: route oral; details: in vivo
[16] = Cmax in mouse at 10 mg/kg, po; assay type: ADME, organism-based; set-up: route oral, dose 10 mg/kg; details: in vivo; how it was run: as §3
[17] = Half life in mouse at 10 mg/kg, po; assay type: ADME, organism-based; details: in vivo; how it was run: as §3

- Activity [1]: inactive
- Activity [2]: inactive
- Activity [3]: inactive
- Activity [4]: inactive
- Activity [5]: inactive
SMILES: CN(C)c1cccc(-c2oc(CCC(=O)O)nc2-c2ccccc2)c1

- Activity [6]: 15%
- concentration at 3 h [7]: 35000 ng/mL
- EC50 [8]: 300 nM
- EC50 [9]: 1500 nM
- Stabilty [10]: Stable
SMILES: O=C(O)CCc1cc(-c2cc(Cl)cc(Cl)c2)n(-c2ccc(Cl)cc2)n1
- Activity [11]: Non-Toxic

- solubility ([13]; buffer, pH 8, 1 h): 0.3 µg/mL (≈ 0.861 µM)
- half-life [14]: 1.2 h
- Cmax [15]: 600 ng/mL
SMILES: C=C(c1ccc(C(=O)O)cc1)c1cc2c(cc1C)C(C)(C)CCC2(C)C [BEXAROTENE]
- IC50 [12]: 20000 nM

- Activity [6]: 4%
- Cmax [16]: 33000 ng/mL
- solubility at 1 h ([13]; phosphate buffer, pH 8): 146 µg/mL (≈ 340 µM)
- half-life [17]: > 3 h
- EC50 [8]: 50 nM
- EC50 [9]: 50 nM
- Stabilty [10]: Stable
SMILES: O=C(O)CCc1nc(-c2ccccc2)c(-c2cc(C(F)(F)F)cc(C(F)(F)F)c2)o1
- Activity [11]: Non-Toxic
